The record followed here is ChEMBL document CHEMBL1142537, “Spirocyclic benzopyran-based derivatives as new anti-ischemic activators of mitochondrial ATP-sensitive potassium channel” (J Med Chem, 2008).

The test system of test [1] is Aorta. Description: Vasorelaxation activity in Wistar rat thoracic aortic ring assessed as inhibition of KCl-induced contraction at 100 uM relative to KCl. It is filed as functional. The method, boiled down: (§1)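 Endothelium-denuded rat aortic rings recorded isometrically, equilibrated 60 min. Denudation checked with ACh (10 µM) on KCl (20 mM) tone; rings relaxing ≥10% discarded. Rings contracted with 20 mM KCl, then given 3-fold cumulative concentrations from 10 nM to 100 µM.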

For test [2], the system named is Rattus norvegicus. Description: Cardioprotective activity in Langendorff perfused Wistar rat assessed as rate pressure product at 40 mg/kg, ip recorded after 30 mins of ischemia followed by 120 mins of reperfusion in presence of 5-hydroxydecanoic acid. The format is functional, organism-based. Also on record: dose 40 mg/kg. The method, boiled down:
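In this series the mito-KATP blocker 5-hydroxydecanoic acid (10 mg/kg, in water) was given 20 min before the ip compound (40 mg/kg). The Langendorff protocol was then run: 30 min global ischemia, 120 min reperfusion. RPP at 120 min expressed as % of preischemic value.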

For test [3], the system named is Rattus norvegicus. Description: Cardioprotective activity in Langendorff perfused Wistar rat assessed as rate pressure product at 1 mg/kg, ip recorded after 30 mins of global ischemia followed by 120 mins of reperfusion. It is filed as functional. As to conditions: route intraperitoneal. The method, boiled down: (§2)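 Adult male Wistar rats (260-350 g) given the compound ip in DMSO (40 mg/kg; cromakalim 1 mg/kg), then after 2 h anaesthetised with pentobarbital (100 mg/kg ip) and heparinized (100 UI ip). Hearts on Langendorff apparatus with an LV balloon (end-diastolic 5-10 mmHg). 30 min equilibration, 30 min global no-flow ischemia, 120 min reperfusion. RPP at 120 min expressed as % of preischemic RPP.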

Test [4] relates to Rattus norvegicus. Description: Hypotensive activity in normotensive Wistar rat assessed as systolic blood pressure at 1 mg/kg, ip after 90 mins. The following applies: Artery. Also on record: dose 1 mg/kg. The format is functional, organism-based. The method, boiled down: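 Male 10-week-old normotensive Wistar rats (250 g), heparinized (100 UI ip) and anaesthetised with pentobarbital (60 mg/kg). Tail warmed 20 min under IR lamp, basal systolic pressure taken by tail-cuff. Cromakalim given ip at 1 mg/kg, groups of five. Systolic pressure recorded every 30 min for 90 min, as % of basal.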

Test [5] relates to Rattus norvegicus. Description: Cardioprotective activity in Langendorff perfused Wistar rat assessed as rate pressure product at 40 mg/kg, ip recorded after 30 mins of global ischemia followed by 120 mins of reperfusion. As to conditions: route intraperitoneal. It is filed as functional. The method, boiled down:
as §2

Test [6] concerns Rattus norvegicus. Description: Antiischemic activity in Langendorff perfused Wistar rat assessed as ratio of ischemic area to total area at 40 mg/kg, ip. The following applies: route intraperitoneal. The format is functional.
Test [7] relates to Aorta. Description: Vasorelaxation activity in Wistar rat thoracic aortic ring assessed as inhibition of KCl-induced contraction. The format is functional, tissue-based. The method, boiled down:
as §1

Active and inactive are the calls of the source. The calls are words filed in the database; no cut-off is given here.

Consider `CC(=O)Nc1ccc(CN2CC3(CC(C)(C)Oc4ccc(Br)cc43)OCC2=O)cc1` (racemic), for which the Emax at 100 µM in test [1] was 69.7%.
On to `CC1(C)CC2(CN(Cc3ccc(NS(C)(=O)=O)cc3)C(=O)CO2)c2cc(Br)ccc2O1` (racemic), for which the result in test [2] was inactive. In addition, the Emax at 100 µM in test [1] turned out to be 86.8%.
Take `CC1(C)Oc2ccc(C#N)cc2C(N2CCCC2=O)C1O` (stereo not drawn) [CROMAKALIM]: the Activity in test [3] amounted to 94%. Further, in test [2], the result was inactive. Also, the result in test [4] was Active.
Turning to `CC1(C)CC2(CN(Cc3ccccc3)CCO2)c2ccccc2O1` (racemic), the Activity in test [5] worked out at 77%. Further, the Ratio in test [6] was found to be 18%. For the same molecule, the result in test [2] was inactive. Besides, in test [1], the Emax at 100 µM was 85.9%. In test [7], the half-inhibitory concentration (IC50) is 6.76 µM.
`Cc1ccc(CN2CC3(CC(C)(C)Oc4ccccc43)OCC2=O)cc1` (racemic): the Activity in test [5] is 44%. Besides, the Ratio in test [6] was found to be 23%.
On to `COc1ccc(CN2CCOC3(C2)CC(C)(C)Oc2ccc(Br)cc23)cc1` (racemic), for which, in test [5], the Activity is reported as 60%. In test [6], the Ratio was 10%. Moreover, the Emax at 100 µM in test [1] came out at 61.6%. In addition, in test [7], the IC50 was 34.7 µM.
`COc1ccc(CN2CC3(CC(C)(C)Oc4ccc(Br)cc43)OCC2=O)cc1` (racemic): the Activity in test [5] amounted to 76%. In addition, the Ratio in test [6] is 16%. The maximal response (Emax) at 100 µM in test [1] is 91.8%. In addition, in test [7], the concentration for half-maximal inhibition (IC50) is 3.02 µM.
As for `Cc1ccc(CN2CC3(CC(C)(C)Oc4ccc(Br)cc43)OCC2=O)cc1` (racemic), the Activity in test [5] amounted to 38%. Also, the Ratio in test [6] was determined as 22%.
`CC1(C)CC2(CN(Cc3ccc(NS(C)(=O)=O)cc3)CCO2)c2ccccc2O1` (racemic): the Activity in test [5] is on record as 23%. In addition, the Ratio in test [6] was determined as 35%. For the same molecule, in test [1], the maximum response (Emax) at 100 µM was 80.6%. Besides, the 50% inhibitory concentration (IC50) in test [7] is 15.5 µM.
Turning to `COc1ccccc1CN1CC2(CC(C)(C)Oc3ccccc32)OCC1=O` (racemic), the Activity in test [5] worked out at 36%. Also, the Ratio in test [6] came to 25%.
The corresponding values for `COc1cccc(CN2CCOC3(C2)CC(C)(C)Oc2ccc(Br)cc23)c1` (racemic) are 42% and 29%.
In the case of `CC1=Nc2ccc(Cl)cc2S(=O)(=O)N1` [DIAZOXIDE], the Ratio in test [6] is reported as 28%. Further, the result in test [2] was inactive.
For the molecule `CC1(C)CC2(CN(Cc3ccc(NS(C)(=O)=O)cc3)C(=O)CO2)c2ccccc2O1` (racemic), the Activity in test [5] turned out to be 70%. In addition, the Ratio in test [6] is on record as 23%. In test [1], the Emax at 100 µM is 98%. For the same molecule, the IC50 in test [7] was 2.95 µM.
In the case of `CC1(C)CC2(CN(Cc3ccc(N)cc3)C(=O)CO2)c2cc(Br)ccc2O1` (racemic), in test [5], the Activity was 52%. Further, in test [6], the Ratio worked out at 22%.
Taken in the same sequence, the figures for `COc1ccccc1CN1CCOC2(C1)CC(C)(C)Oc1ccc(Br)cc12` (racemic) were 59% and 30%.
The corresponding values for `COc1ccccc1CN1CC2(CC(C)(C)Oc3ccc(Br)cc32)OCC1=O` (racemic) are 42% and 28%.
Consider `CC1(C)CC2(CN(Cc3ccc(Br)cc3)CCO2)c2ccccc2O1` (racemic), for which, in test [5], the Activity is reported as 43%. The Ratio in test [6] came to 35%.
As for `CC(=O)Nc1ccc(CN2CCOC3(C2)CC(C)(C)Oc2ccc(Br)cc23)cc1` (racemic), the maximal response (Emax) at 100 µM in test [1] worked out at 99.8%.
For `CC1(C)CC2(CN(Cc3ccc(NS(C)(=O)=O)cc3)CCO2)c2cc(Br)ccc2O1` (racemic), the result in test [2] was inactive. In addition, the maximal response (Emax) at 100 µM in test [1] is 98.1%.
Consider `CC(=O)Nc1ccc(CN2CCOC3(C2)CC(C)(C)Oc2ccccc23)cc1` (racemic), for which the Emax at 100 µM in test [1] came to 76.6%.
For `Cc1ccc(CN2CCOC3(C2)CC(C)(C)Oc2ccccc23)cc1` (racemic), the Activity in test [5] is reported as 35%. The Ratio in test [6] came to 47%.
Taken in the same sequence, the figures for `COc1ccc(CN2CCOC3(C2)CC(C)(C)Oc2ccccc23)cc1` (racemic) were 61% and 26%.
With `Cc1ccc(CN2CCOC3(C2)CC(C)(C)Oc2ccc(Br)cc23)cc1` (racemic), the Activity in test [5] is listed as 57%. Besides, the Ratio in test [6] is recorded as 29%.
On to `CC1(C)CC2(CN(Cc3ccccc3)C(=O)CO2)c2ccccc2O1` (racemic), for which the Activity in test [5] amounted to 35%. In addition, the Ratio in test [6] turned out to be 33%. In test [1], the Emax at 100 µM is 55.3%. Besides, the half-inhibitory concentration (IC50) in test [7] is 28.2 µM.
In the case of `COc1cccc(CN2CC3(CC(C)(C)Oc4ccccc43)OCC2=O)c1` (racemic), the Activity in test [5] is reported as 29%. Besides, the Ratio in test [6] is reported as 41%.
The corresponding values for `CC1(C)CC2(CN(Cc3ccc(Br)cc3)C(=O)CO2)c2cc(Br)ccc2O1` (racemic) are 23% and 47%.
The corresponding values for `COc1cccc(CN2CC3(CC(C)(C)Oc4ccc(Br)cc43)OCC2=O)c1` (racemic) are 27% and 29%.
The corresponding values for `COc1ccc(CN2CC3(CC(C)(C)Oc4ccccc43)OCC2=O)cc1` (racemic) are 27% and 29%.
Regarding `CC1(C)CC2(CN(Cc3ccc(Br)cc3)C(=O)CO2)c2ccccc2O1` (racemic), the Activity in test [5] stood at 80%. Moreover, the Ratio in test [6] is listed as 23%. Besides, the Emax at 100 µM in test [1] is 89.2%. Also, the IC50 in test [7] is 4.9 µM.
As to `CC1(C)CC2(CN(Cc3ccc(N)cc3)CCO2)c2cc(Br)ccc2O1` (racemic), in test [5], the Activity is 30%. The Ratio in test [6] was 39%.
Taken in the same sequence, the figures for `CC1(C)CC2(CN(Cc3ccccc3)CCO2)c2cc(Br)ccc2O1` (racemic) were 42% and 31%.
With `CC1(C)CC2(CN(Cc3ccc(N)cc3)CCO2)c2ccccc2O1` (racemic), the Activity in test [5] is 58%. Further, in test [6], the Ratio is 25%. Also, the Emax at 100 µM in test [1] came out at 52.3%. For the same molecule, the IC50 in test [7] was 28.2 µM.
Taken in the same sequence, the figures for `CC1(C)CC2(CN(Cc3ccc(C(F)(F)F)cc3)C(=O)CO2)c2ccccc2O1` (racemic) were 2%, 53%, 101% and 7.08 µM.
On to `CC(=O)Nc1ccc(CN2CC3(CC(C)(C)Oc4ccccc43)OCC2=O)cc1` (racemic), for which the result in test [2] was inactive. Further, the Emax at 100 µM in test [1] amounted to 56.5%.
Consider `CC1(C)CC2(CN(Cc3ccc(N)cc3)C(=O)CO2)c2ccccc2O1` (racemic), for which, in test [5], the Activity turned out to be 53%. In addition, the Ratio in test [6] is 19%. Besides, the maximum response (Emax) at 100 µM in test [1] is 12.5%.
As to `CC1(C)CC2(CN(Cc3ccc(C(F)(F)F)cc3)CCO2)c2ccccc2O1` (racemic), the Activity in test [5] came out at 34%. Besides, the Ratio in test [6] worked out at 31%. For the same molecule, the Emax at 100 µM in test [1] amounted to 59.9%. Besides, the IC50 in test [7] was 22.9 µM.
The corresponding values for `CC1(C)CC2(CN(Cc3ccc(C(F)(F)F)cc3)CCO2)c2cc(Br)ccc2O1` (racemic) are 84%, 5%, 57.8% and 17.8 µM.
The corresponding values for `CC1(C)CC2(CN(Cc3ccccc3)C(=O)CO2)c2cc(Br)ccc2O1` (racemic) are 37%, 43%, 65.8% and 14.5 µM.
Regarding `CC1(C)CC2(CN(Cc3ccc(C(F)(F)F)cc3)C(=O)CO2)c2cc(Br)ccc2O1` (racemic), the Activity in test [5] came out at 47%. Besides, the Ratio in test [6] came to 42%.
Taken in the same sequence, the figures for `COc1cccc(CN2CCOC3(C2)CC(C)(C)Oc2ccccc23)c1` (racemic) were 38% and 17%.
The corresponding values for `COc1ccccc1CN1CCOC2(C1)CC(C)(C)Oc1ccccc12` (racemic) are 65% and 34%.
Regarding `CC1(C)CC2(CN(Cc3ccc(Br)cc3)CCO2)c2cc(Br)ccc2O1` (racemic), in test [5], the Activity is 53%. In addition, the Ratio in test [6] was 16%.
